This series concerns MS2 coat protein. In words: apparent Kd, MS2 coat protein; higher = weaker binding; RNA-MaP array; FMN 200 µM where present. In outline: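 Stalled E. coli RNA polymerase produced the designs on Illumina sequencing-chip clusters. SNAP-549-labelled MS2 coat protein was added from 0.7 or 1.5 nM, doubling to 3 µM, without and then with constant ligand, in 100 mM Tris-HCl pH 7.5, 80 mM KCl, 4 mM MgCl2, BSA, DTT, yeast tRNA and Tween-20. The apparent Kd is the median of filtered per-cluster fits of green signal normalised to red-channel RNA signal and control-cluster median Fmax.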

The mark [1] stands for this setting: designed as: OFF switch for flavin mononucleotide, no ligand.
The mark [2] stands for this setting: ligand present: flavin mononucleotide, designed as: OFF switch for flavin mononucleotide.
Setting [3] is: designed as: ON switch for flavin mononucleotide, no ligand.
[4] abbreviates: ligand present: flavin mononucleotide, designed as: ON switch for flavin mononucleotide.

For orientation: apparent Kd means the concentration giving half-maximal binding under the conditions of the assay. “GUAGAGUAGUGAGGAUAUACGAGCACGAUAGUGCGGCGAUCCAAUAAUACAUGAGGAUCACCCAUGUAGAAGGCACUUCUCUAC”: the “apparent Kd” value by setting is: under setting [1], 7.43 nM; under setting [2], 81.2 nM.

On to “AUACAUGAGGAUCACCCAUGUUACUGGGUCUAAAUAGAACGUAGAAGGAUGUAUUUACACAUAACAUAGGAUAUACUAUAUAGU”, for which the “apparent Kd” value runs as follows: under setting [1], 153 nM; under setting [2], 72.8 nM.

For the sequence “UCACGAGACUAAGGAUAUGGAGUGUCAACAUAAAACAUGAGGAUCACCCAUGUAAAGAGUACGAUUCAGAAGGUAGAGACGUGA”, the “apparent Kd” value runs as follows: under setting [3], 43 nM; under setting [4], 25.1 nM.

As to “GUGAACAUGAGGAUCACCCAUGUAGCUCACUGCCAGUGGCUACAGGAUAUAGCACUCCGAAGGUGCUAGAAGGGUGGCCUAGAA”, the “apparent Kd” value is, setting by setting: under setting [3], 92.8 nM; under setting [4], 22.1 nM.

“AUACAUGAGGAUCACCCAUGUGGAUCACCCAUGUAAGAUGGUAGAAGGAUGUUAUUAUUAUUUUCAUAGGAUAUACUAUUUAGU”: the “apparent Kd” value runs as follows: under setting [1], 328 nM; under setting [2], 408 nM.

On to “GCAGGAUAAGUGAGGAUAUACCUAUGGAUACAUAGGUAGAAGGCACAUGAGGAUCACCCAUGUUCCUUGCCUGC”, for which the “apparent Kd” value is, setting by setting: under setting [1], 13 nM; under setting [2], 42.7 nM.

As for “CCUCAGUAAGGAUAUCAGCUUAUAAAGUUGGUAAUGAGAGCUGAGAAGGUACAUGAGGAUCACCCAUGUUAGUU”, the “apparent Kd” value by setting is: under setting [1], 21.4 nM; under setting [2], 66.3 nM.

Turning to “GCGUUUGUAUCACAUGUAUUACAUGAGGAUCACCCAUGUUACUAGGAUAUGUAUUAGUAUUAUCAACAGAAGGAGUAAGAACGC”, the “apparent Kd” value is 17.5 nM under setting [1] and 18.3 nM under setting [2].

Take “UCUGGUCGAGGAUAUGCAUUCGUGCUUCGGCACGUAAGGUCACAUGAGGAUCACCCAUGUAGAAGGCGACCAGA”: the “apparent Kd” value under setting [1] was determined as 19.6 nM and the “apparent Kd” value under setting [2] was 35.9 nM.

As to “AAUAACAGAGGAUAUACUGUUUUAUGUGUUUAUUGUUUUAAACAUGAGGAUCACCCAUGUAGAAGGCUGAAUGA”, the “apparent Kd” value is, setting by setting: under setting [1], 43.8 nM; under setting [2], 41.9 nM.

Take “CCACUGUCAGGAUAUCGUGCAUAAGCGUUUACAUUUAUGUGCGAGAAGGGACAUGAGGAUCACCCAUGUAAACG”: the “apparent Kd” value amounted to 417 nM under setting [1] and 653 nM under setting [2].

With “GGUACUCAAAGAGUACCAAUACGAACAUGAGGAUCACCCAUGUAGGAUAUGCUACUCAAAGAGUAGCAGAAGGACAUGUGCUUA”, the “apparent Kd” value is, setting by setting: under setting [1], 25.9 nM; under setting [2], 135 nM.

As for “AACACACAUGAGGAUCACCCAUGUGAGGAUAUCAUGCUUCGUAGUAAACUACGAAGUGUGAGAAGGCACAUGUU”, the “apparent Kd” value was 62.4 nM under setting [1] and 193 nM under setting [2].

Regarding “GUUUCACAUGAGGAUCACCCAUGUGAGGAUAUGGUUUCGCUGGCCGUAGCCAGUGGAACCAGAAGGCGCAUGAU”, the “apparent Kd” value by setting is: under setting [1], 36.5 nM; under setting [2], 41.3 nM.

“CCCUCACAUGAGGAUCACCCAUGUUAGGAUAUCUACCUGGAGCUUUGAUUAGCCCAACGGAGAAGGAACGUGCA”: the “apparent Kd” value came out at 19 nM under setting [1] and 18.7 nM under setting [2].

Turning to “GGAGCACGCACAGGAUAUCCGGCGGCGCUCGUCGGAGAAGGGUGACAUGAGGAUCACCCAUGUACGUGCAACUUAGUUUAAGAG”, the “apparent Kd” value runs as follows: under setting [3], 37.1 nM; under setting [4], 29.6 nM.

With “UUAAAUCAUGUAGGAUAUGCAUGGCGAAGCUACGCAGAAGGACAUGAGGAUCACCCAUGUUAUAGCGACCAAGUUAGGUUGCAA”, the “apparent Kd” value by setting is: under setting [1], 88.7 nM; under setting [2], 211 nM.

Consider “AUGUUUCAUGUAGGAUAUGCAUACUGUUAGUAUGCAGAAGGACAUGAGGAUCACCCAUGUAUAUUAUCAUUACAUAUCAUACAU”, for which the “apparent Kd” value by setting is: under setting [1], 60.4 nM; under setting [2], 492 nM.

As to “GUACUGUAGUGAGGAUAUACGAGAUCGAUAGAUCGGCGAUCCAUUAAUACAUGAGGAUCACCCAUGUAGAAGGCACUUCAGUAC”, the “apparent Kd” value was 6.25 nM under setting [1] and 78.4 nM under setting [2].

On to “UGGUACUAGGGAGGAUAUGGGAAGAUACAUGAGGAUCACCCAUGUUUUAGAAUGCCGAGAGGCAACUAGAAGGCCCUAGUACCU”, for which the “apparent Kd” value is 1110 nM under setting [3] and 74.5 nM under setting [4].

Consider “UCCACUACUGAGAAGGGAUACAUAUAAUUUUAGUCAGGAUAUCGAUACAGUGCAGCAUGAGGACAUGAGGAUCACCCAUGUAUU”, for which the “apparent Kd” value runs as follows: under setting [3], 22.3 nM; under setting [4], 15.2 nM.

On to “CUCUUGGCAGGAUAUGCUCUCUUAGACAUGAGGAUCACCCAUGUGUUCAUUCUUUCUUUUGCAGAAGGGCCUUAAC”, for which the “apparent Kd” value under setting [1] came out at 87.1 nM and the “apparent Kd” value under setting [2] amounted to 82.8 nM.

On to “AUAAAACAUGAGGAUCACCCAUGUAAGGAUAUGCGAAAAUAAAAUAAAAUAAAAUAAAGCAGAAGGUACAAAAA”, for which the “apparent Kd” value under setting [1] is 51 nM and the “apparent Kd” value under setting [2] was 59.6 nM.

For “UAUCUAUUUAUGGGAUUAGAAUAUGAGGAUAUCAUUUAUUUAUACAUGAGGAUCACCCAUGUUACUGAGAAGGCAUAUUUAAUA”, the “apparent Kd” value under setting [3] is 13.4 nM and the “apparent Kd” value under setting [4] is 7.47 nM.

Consider “UAGGAGUACGUAGGAUAUGUAGGAUAUUCCUACAUGAGGAUCACCCAUGUUAGCAUGGAAGAAGGACAGAAGGACGUGCUCCUU”, for which the “apparent Kd” value came to 1090 nM under setting [3] and 16.1 nM under setting [4].

As for “CUAUUACGAGGAUAUGAUUUAAAUAACAUGAGGAUCACCCAUGUUUUUACGUUAUUUUGUUUAGAAGGCGUAUUGU”, the “apparent Kd” value is, setting by setting: under setting [1], 52.9 nM; under setting [2], 35.7 nM.

For “AAAGACUAAGGAUAUACAUGAGGAUCACCCAUGUCUACCCACAUGCUGGUAUCAACCUGUAGAAGGUAGUUCAA”, the “apparent Kd” value under setting [1] amounted to 27.8 nM and the “apparent Kd” value under setting [2] came to 85.9 nM.

With “GGUACUCAAAGAGUACCAAUACGAACAUGAGGAUCACCCAUGUAGGAUAUGCUACUCAAAGAGUAGCAGAAGGACGUGUGCCUU”, the “apparent Kd” value by setting is: under setting [1], 21.4 nM; under setting [2], 42.4 nM.

In the case of “GUGCGGUCAGGAUAUGCAUGGCGGGACUUGCGUCGUGGCGUGGAGAAGGGACAUGAGGAUCACCCAUGUGGAGU”, the “apparent Kd” value is 76.6 nM under setting [1] and 45.3 nM under setting [2].

For the sequence “UUUUUAUUUGUAGGAUAUGGAGACAUGAGGAUCACCCAUGUAUGAUAAGCUAAAUUAUGAUGUGGCCAGAAGGAUAUUAUUUUU”, the “apparent Kd” value is, setting by setting: under setting [3], 51.1 nM; under setting [4], 72.6 nM.

With “ACACGACAUGAGGAUCACCCAUGUUUCCGAUUCACAGGAUAUGGGACAUCCGGAGGGUGACCAGAAGGGUGACUCG”, the “apparent Kd” value worked out at 151 nM under setting [3] and 28.3 nM under setting [4].

For the sequence “AGCUCGUACACAGGAUAUCCGUUGCUGCGCACUGGAGAAGGGUGACAUCCGCACAUGAGGAUCACCCAUGUACCGGGACAAUAU”, the “apparent Kd” value under setting [3] turned out to be 282 nM and the “apparent Kd” value under setting [4] was determined as 640 nM.

Regarding “ACUAGAAGCGUGAAAUAUCACAUGAGGAUCACCCAUGUGACGCAGGAUAUAACAAAAUCAGAAGGUUAGAAGGGUGAGCACGCC”, the “apparent Kd” value runs as follows: under setting [3], 26.8 nM; under setting [4], 20.2 nM.

Turning to “AAGAAGUCAGGAUAUGCAUGGCGGGACUUGCGUCGUGGCGUGCAGAAGGGACAUGAGGAUCACCCAUGUGGAGC”, the “apparent Kd” value turned out to be 107 nM under setting [1] and 161 nM under setting [2].

Regarding “GGGUGGCGUACAGGAUAUGUGGUACAUGAGGAUCACCCAUGUGCAUAUGAUGUUCGUGUGUCAUCAUAGAAGGGUACGUCGCUA”, the “apparent Kd” value reads like this: under setting [3], 91.2 nM; under setting [4], 59.2 nM.

Consider “ACUAAACGAGGAUAUACUGACAGGCCUCAGACAUACAUCAAACAUGAGGAUCACCCAUGUAGAAGGCGUAAACU”, for which the “apparent Kd” value was 37.2 nM under setting [1] and 36.7 nM under setting [2].

On to “GUAUGGGUAGAAGGACAUGAGGAUCACCCAUGUUGUGUGUCUAAGGAUAUUAGAGAAGAUUGACGUAAGAAGGUAGAUGUGUGG”, for which the “apparent Kd” value by setting is: under setting [1], 94.2 nM; under setting [2], 80.8 nM.

In the case of “CGCAAGUAUACAUGAGGAUCACCCAUGUCAGAAAGGGUAAUCAGAAGGUACUAUUAGAGAUAGAGUAAGGAUAUGAAAUUUGUG”, the “apparent Kd” value under setting [3] came to 399 nM and the “apparent Kd” value under setting [4] stood at 110 nM.

On to “UGAUAGGACAGAGGAUAUGCCGAUAGGAUCUAUUAUCGAAGAAUCCUCACAUGAGGAUCACCCAUGUAGAAGGCUGUCCUAUCU”, for which the “apparent Kd” value under setting [1] was 9.32 nM and the “apparent Kd” value under setting [2] turned out to be 36.6 nM.

As to “GGAUAGGACAGAGGAUAUACGUGCUAGAGAUACUAGCAAAAUUUCAUCACAUGAGGAUCACCCAUGUAGAAGGCUGUCCUAUCG”, the “apparent Kd” value under setting [1] stood at 4.81 nM and the “apparent Kd” value under setting [2] was 8.63 nM.

Consider “CGAUAGGACAGAGGAUAUACACAUGAGGAUCACCCAUGUGAUUUCGGCGCGAAAGCGCCAAACAUGUAGAAGGCUGUCCUAUCG”, for which the “apparent Kd” value is, setting by setting: under setting [1], 11.3 nM; under setting [2], 4.89 nM.

Take “CAGGACAGAGGAUAUACAUAGAUACAGAUUCAUGUAGAACUACAUGAGGAUCACCCAUGUAGAAGGCUGACCUG”: the “apparent Kd” value was determined as 28.5 nM under setting [1] and 221 nM under setting [2].

Consider “UUAAAUCAUGUAGGAUAUGCAUGGCGAAGCUACGCAGAAGGACAUGAGGAUCACCCAUGUUAUAGCGUCCAAGUAAGGAUGCAA”, for which the “apparent Kd” value is 84.8 nM under setting [1] and 269 nM under setting [2].

In the case of “UUUAUGUCAGGAUAUGAGGAGUAGAACAAUAGUACUACUCCUCAGAAGGGACAUGAGGAUCACCCAUGUUCCUC”, the “apparent Kd” value under setting [1] is 20.7 nM and the “apparent Kd” value under setting [2] worked out at 91.9 nM.

For “AGAUCUAGGACAGGAUAUACUGAUGGCUUCAUCGAAGAUGAAGCCAUCACAUGAGGAUCACCCAUGUAGAAGGGUCCUAGAUCA”, the “apparent Kd” value came out at 14.5 nM under setting [1] and 14.9 nM under setting [2].

For “ACGCUUUGGGAGAAGGUACUUUAAAUUUUUUCCACAUGAGGAUCACCCAUGUAAGGAUAUCCCAUCGUUAAAUAUUCUACAGCA”, the “apparent Kd” value under setting [1] amounted to 8.4 nM and the “apparent Kd” value under setting [2] was 7.06 nM.

For the sequence “UUGUUAUAUGUAGGAUAUGCAUAUUGUUAUUAUGCAGAAGGACAUGAGGAUCACCCAUGUAUAUUAUUAUUAUAUAUUAUAUAU”, the “apparent Kd” value under setting [1] amounted to 32 nM and the “apparent Kd” value under setting [2] came out at 64.7 nM.

Turning to “UUUUAACAUGAGGAUCACCCAUGUGAGGAUAUCGAAAUUUAUAUUAAUAUUAUUAAUUCGAGAAGGCACAUUUU”, the “apparent Kd” value by setting is: under setting [1], 117 nM; under setting [2], 117 nM.

The values above are taken from the EternaBench riboswitch data.
